Myeloid diff MLP – promotes myeloid progenitor differentiation; ER-HoxA9 myeloid progenitors, lysozyme-GFP differentiation, flow cytometry; calls only at 10 µM; 360,000 compounds, 1% hits;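 active = normalized GFP-positive differentiation at or above the plate's own cutoff, the solvent-only control mean plus 3 SD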;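 note: cells exposed to compound for four days before flow analysis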
T cell HTS – T cell immune modulators affecting CD8 T cell-vesicle binding; 2C CD8+ T cell-vesicle binding, flow cytometry; stronger effect = lower value; response (vesicle binding), % at 7 µM; 330,000 compounds, 0.068% hits; AID 2052;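 active = response, share of CD8 T cells binding vesicles, and their 90th percentile fluorescence all below set limits, cut at about 80% in these data, passing the limit was not always enough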;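 note: values below 100% mean blocked vesicle binding to the CD8+ T cells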
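Benchmarks: naked versus QL9-loaded vesicles / Assay system: purified 2C TCR transgenic mouse naive CD8+ T cells / Technique: high-throughput flow cytometry with anti-B7-1 and anti-CD8 staining / Timing: Cell–vesicle co-incubation 1.5 h at 37 °C, staining 20 min on ice / Read-out: percent CD8+ FL2 mean versus row control / Probe or stimulus: QL9-loaded Drosophila micro-vesicles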
Casp6 inh – caspase-6 (human) enzyme inhibition. P55212. purified caspase-6, Z-VEID-R110 cleavage fluorescence. inhibition, % at 12.5 µM. 350,000 compounds, 0.53% hits;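 active = mean inhibition across replicates at least about 35%, with every replicate also reaching that limit, limit read from the data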
Target sequence (P55212 24-179 limits assumed): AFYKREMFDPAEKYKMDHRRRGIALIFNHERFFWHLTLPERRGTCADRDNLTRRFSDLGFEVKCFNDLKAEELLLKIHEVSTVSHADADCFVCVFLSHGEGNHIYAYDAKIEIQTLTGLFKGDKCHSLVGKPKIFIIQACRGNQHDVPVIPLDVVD
Target sequence (P55212 194-293 limits assumed): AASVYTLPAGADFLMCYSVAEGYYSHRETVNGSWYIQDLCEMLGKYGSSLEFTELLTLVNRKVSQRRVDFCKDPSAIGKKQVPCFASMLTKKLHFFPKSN
Vif inh – inhibitors of HIV Vif. 340,000 compounds, 0.35% hits. HEK293T cells, Vif self-association by quenched fluorescence, imaging, 24 h. AID 602346. inhibition, % at 7.49 µM; in the data active = inhibition above about 50%, passing the limit was not always enough
Myeloid diff – myeloid differentiation induction; calls only; ER-HoxA9 myeloid progenitors, GFP/Mac1 double-positive flow; 2,300 compounds, 2% hits; shares compounds with Myeloid diff MLP;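 active = share of green or green-and-red cells above 9 and 9% in run 1 or 4 and 3% in run 2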
GFP autofluor – flagged as fluorescent in myeloid differentiation counter-screen | ER-HoxA9 myeloid progenitors, no estrogen, GFP autofluorescence flow cytometry; vehicle wells 0%, positive control 100% | 2,300 compounds, 7.4% hits | fluorescence response, % (test concentration not listed) | shares compounds with Myeloid diff MLP | AID 651707;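 active = over 5% cells positive for green fluorescent reporter, or over 2% positive for both it and APC stain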
Large screens that a line does not name were inactive (follow-up assays come after a bar, where shown). Hits are enriched below; roughly 1.4% of the tested compounds scored in any of these assays.

COc1ccccc1C1CC(c2ccc(Br)cc2)=NN1C(=O)c1cccnc1 (centres undefined)	none (no result: Casp6 inh) | Myeloid diff inactive | GFP autofluor inactive
CO[C@H]1CN(C)C(=O)c2cc(NC(=O)NC(C)C)ccc2OC[C@H](C)N(S(C)(=O)=O)C[C@H]1C	none (no result: Myeloid diff MLP, T cell HTS, Vif inh)
CCn1c(=O)c(C(=O)NCc2cccnc2)c(O)c2ccccc21	none (no result: Casp6 inh) | Myeloid diff inactive | GFP autofluor inactive
NS(=O)(=O)c1ccc(Nc2ncccc2[N+](=O)[O-])cc1	Myeloid diff MLP active | Myeloid diff inactive | GFP autofluor inactive
N#Cc1ccc(-c2ccc3c(c2)[C@@H]2[C@@H](CCN2Cc2ccc4c(c2)OCO4)[C@@H](CO)N3)cc1	none (no result: Myeloid diff MLP, T cell HTS, Vif inh)
c1ccc(CNc2ncnc3scc(-c4cccs4)c23)nc1	none | Myeloid diff inactive | GFP autofluor inactive
CN(C)CC(=O)N1CC2(C1)[C@H](c1ccccc1)[C@H](CO)N2S(=O)(=O)c1ccccc1	none (no result: Myeloid diff MLP, T cell HTS, Vif inh)
C[C@H]1CN([C@@H](C)CO)S(=O)(=O)c2ccc(C3=CCCC3)cc2O[C@@H]1CN(C)C(=O)c1ccccn1	none (no result: Myeloid diff MLP, T cell HTS, Vif inh)
COc1ccccc1N1C(N)=NC(N)=NC12CCCCC2	none
CN(C)c1ccc(C=NN2C(=O)CSC2=S)c(Cl)c1	Myeloid diff MLP active (no result: T cell HTS) | Myeloid diff inactive | GFP autofluor inactive
Cc1cccnc1NC(=S)NC(=O)/C=C/c1ccco1	none (no result: Casp6 inh)
N#CCCN(C(=O)COc1ccc(C#N)cc1)c1ccc(F)cc1	none | Myeloid diff inactive | GFP autofluor inactive
N#Cc1c(N)nc(SC2CCCCC2=O)c(C#N)c1-c1ccco1 (centres undefined)	none (no result: Casp6 inh) | Myeloid diff inactive | GFP autofluor inactive
CCC/C=C/c1ccc(CN2C(C(C)C)C(=O)N(Cc3cn(CCC4OCCO4)nn3)CCS2(=O)=O)cc1 (centres undefined)	none (no result: T cell HTS) | Myeloid diff inactive | GFP autofluor inactive
Cc1ccsc1/C=N/NC(=O)c1ccncc1	none (no result: Myeloid diff MLP)
Cc1ccc(O)c(NC(=O)c2cc(-c3ccccc3)on2)c1	Myeloid diff MLP active | Myeloid diff inactive | GFP autofluor inactive
OC1CCNC(=S)N1c1ccccc1 (centres undefined)	Myeloid diff MLP active | Myeloid diff inactive | GFP autofluor inactive
COc1ccc(-n2nnnc2C(c2ccnc3ccccc23)N2CCN(C/C=C/c3ccccc3)CC2)cc1 (centres undefined)	Myeloid diff MLP active (no result: T cell HTS) | Myeloid diff inactive | GFP autofluor inactive
C(=C\c1ccccn1)/c1ccccn1	none | Myeloid diff inactive | GFP autofluor inactive
COc1cccc(NC(=O)N(C)C[C@@H]2Oc3cc(C#Cc4ccc(F)cc4)ccc3S(=O)(=O)N([C@@H](C)CO)C[C@@H]2C)c1	none (no result: Myeloid diff MLP, T cell HTS, Vif inh)
O=C(Nc1ccc(N2CCCC2)cc1)c1ccc(Cl)cc1Cl	none
CO[C@@H]1CN(C)C(=O)c2ccc(NS(C)(=O)=O)cc2OC[C@H](C)N(Cc2cccnc2)C[C@H]1C	none (no result: Myeloid diff MLP, T cell HTS, Vif inh)
CCOC(=O)c1ccc(NC(=O)C(=O)NCc2ccncc2)cc1	none
Cc1ccc(N2C(N)=NC(N)=NC2(C)C)c(C)c1	Myeloid diff MLP inconclusive (no result: Casp6 inh)
N#Cc1nn(-c2ccccc2)nc1N1CCCCC1	Myeloid diff MLP active (no result: Casp6 inh) | Myeloid diff inactive | GFP autofluor inactive
CCC(=O)N1c2ccccc2NC2=C(C(=O)CC(c3ccco3)C2)C1c1ccco1 (centres undefined)	none (no result: Casp6 inh)
O=C(NCCCCc1ccccc1)C12CN(Cc3ccccc3)CC1C(c1ccc([N+](=O)[O-])cc1)=NO2 (centres undefined)	Myeloid diff MLP active (no result: Vif inh) | Myeloid diff inactive | GFP autofluor inactive
COc1ccc(/C=C/C(=O)Nc2ccc(C)c(S(=O)(=O)N3CCOCC3)c2)cc1	none (no result: Casp6 inh) | Myeloid diff inactive | GFP autofluor inactive
O=C(O)C[C@@H]1C[C@H]2c3cc(NC(=O)NC4CCCC4)ccc3O[C@H]2[C@@H](CO)O1	none (no result: Myeloid diff MLP, T cell HTS, Vif inh)
COCC(=O)Nc1ccc2c(c1)C(=O)N(C)C[C@H](OC)[C@@H](C)CN(Cc1cccc(F)c1)[C@@H](C)CO2	none (no result: Myeloid diff MLP, T cell HTS, Vif inh)
Cc1cccc(Nc2ncccc2C(=O)NCc2cccs2)c1C	none (no result: Casp6 inh) | Myeloid diff inactive | GFP autofluor inactive

From PubChem
